In ChEMBL document CHEMBL4610098, “Isolation and Synthesis of Veranamine, an Antidepressant Lead from the Marine Sponge Verongula rigida” (J Nat Prod, 2020) one finds Activity and Ki data, which are given here for two compounds.

The subject of one data set is Mus musculus. The data set can be described thus: Antidepressant activity in Swiss Webster (Harlan) mouse assessed as decrease in immobility time at 20 mg/kg, ip after 30 mins by forced swim test. The data set is classed as functional, organism-based. A digest of the protocol:
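Mice housed five per cage on 12 h light/dark cycle, randomized (n = 6–10/group), given i.p. dose in saline, 10% ethanol or 10% ethanol/1% DMSO vehicle; desipramine 20 mg/kg as reference. Directly after 30 min locomotor session, each mouse placed in water-filled cylinder (8 cm depth, 25 °C), videotaped 6 min; immobility over final 4 min timed by three observers, averaged.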

Data set [1] is described as follows: Effect on locomotor activity in Swiss Webster (Harlan) mouse at 20 mg/kg, ip after 30 mins by automated activity monitoring system based assay. Format: ADME, organism-based. To be noted: in vivo, 0.5 h. In a few lines: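 Mice in groups of five, 12 h light/dark, randomized (n = 6–10/group), dosed i.p. in saline, 10% ethanol or 10% ethanol/1% DMSO vehicle, desipramine 20 mg/kg reference. Each mouse put in Plexiglas enclosure right after injection; photobeam interruptions recorded for 30 min, with counts from the last 10 min quantified and analyzed.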

The target in data set [2] is Alpha-1A adrenergic receptor (Homo sapiens, UniProt P35348). As to the kind of experiment: Binding affinity to adrenoceptor alpha 1A (unknown origin).
Alpha-1A adrenergic receptor, sequence (P35348 whole entry): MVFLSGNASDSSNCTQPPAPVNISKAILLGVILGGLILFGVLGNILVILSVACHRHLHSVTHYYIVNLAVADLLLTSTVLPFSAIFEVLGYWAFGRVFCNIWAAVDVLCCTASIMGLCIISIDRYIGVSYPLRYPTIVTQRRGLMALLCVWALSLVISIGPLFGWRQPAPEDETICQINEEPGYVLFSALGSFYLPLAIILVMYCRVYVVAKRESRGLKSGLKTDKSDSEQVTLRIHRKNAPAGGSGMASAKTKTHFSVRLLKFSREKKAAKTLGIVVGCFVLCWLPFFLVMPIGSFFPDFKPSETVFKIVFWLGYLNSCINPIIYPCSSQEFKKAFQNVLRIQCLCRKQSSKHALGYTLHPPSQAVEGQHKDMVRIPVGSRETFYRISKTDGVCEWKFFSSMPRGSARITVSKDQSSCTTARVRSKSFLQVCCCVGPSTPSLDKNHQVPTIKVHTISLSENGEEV
For data set [3], the target named is Alpha-1B adrenergic receptor (Homo sapiens, UniProt P35368). The data set can be described thus: Binding affinity to adrenoceptor alpha 1B (unknown origin).
For data set [4], the target named is Alpha-2A adrenergic receptor (Homo sapiens, UniProt P08913). The data set can be described thus: Binding affinity to adrenoceptor alpha 2A (unknown origin).
Alpha-2A adrenergic receptor, sequence (P08913 whole entry): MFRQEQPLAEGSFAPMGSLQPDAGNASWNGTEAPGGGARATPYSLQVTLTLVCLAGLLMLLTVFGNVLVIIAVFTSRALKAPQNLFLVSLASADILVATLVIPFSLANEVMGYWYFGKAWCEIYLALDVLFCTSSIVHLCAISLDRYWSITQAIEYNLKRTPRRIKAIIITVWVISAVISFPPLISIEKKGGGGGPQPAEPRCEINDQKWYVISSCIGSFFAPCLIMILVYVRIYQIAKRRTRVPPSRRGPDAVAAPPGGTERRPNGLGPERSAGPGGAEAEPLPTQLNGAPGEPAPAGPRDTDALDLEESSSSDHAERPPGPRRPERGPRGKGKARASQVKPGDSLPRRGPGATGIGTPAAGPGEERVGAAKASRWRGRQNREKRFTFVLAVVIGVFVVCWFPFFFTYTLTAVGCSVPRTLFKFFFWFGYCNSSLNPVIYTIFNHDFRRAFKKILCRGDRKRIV
Data set [5] deals with Alpha-2B adrenergic receptor (Homo sapiens, UniProt P18089). As to the kind of experiment: Binding affinity to adrenoceptor alpha 2B (unknown origin).
The target in data set [6] is Alpha-2C adrenergic receptor (Homo sapiens, UniProt P18825). The data set can be described thus: Binding affinity to adrenoceptor alpha 2C (unknown origin).
In data set [7] the target is Beta-1 adrenergic receptor (Homo sapiens, UniProt P08588). The data set can be described thus: Binding affinity to beta1 adrenoceptor (unknown origin).
The next data set deals with D(1A) dopamine receptor (Homo sapiens, UniProt P21728). As to the kind of experiment: Binding affinity to dopamine D1 receptor (unknown origin).
D(1A) dopamine receptor, sequence (P21728 whole entry): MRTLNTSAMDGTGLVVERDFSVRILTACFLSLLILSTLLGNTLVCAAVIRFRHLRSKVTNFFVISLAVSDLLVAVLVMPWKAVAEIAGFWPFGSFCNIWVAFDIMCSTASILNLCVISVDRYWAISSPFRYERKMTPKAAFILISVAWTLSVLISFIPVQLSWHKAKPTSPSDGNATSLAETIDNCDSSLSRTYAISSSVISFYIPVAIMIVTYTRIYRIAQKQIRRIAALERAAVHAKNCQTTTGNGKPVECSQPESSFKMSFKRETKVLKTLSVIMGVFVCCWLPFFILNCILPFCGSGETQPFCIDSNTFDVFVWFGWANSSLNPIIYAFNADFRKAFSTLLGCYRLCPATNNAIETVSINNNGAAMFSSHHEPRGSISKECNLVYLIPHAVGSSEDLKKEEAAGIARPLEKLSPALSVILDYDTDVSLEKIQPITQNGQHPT
A further data set concerns the target D(2) dopamine receptor (Homo sapiens, UniProt P14416). The data set can be described thus: Binding affinity to dopamine D2 receptor (unknown origin).
For the next data set, the target named is D(3) dopamine receptor (Homo sapiens, UniProt P35462). As to the kind of experiment: Binding affinity to dopamine D3 receptor (unknown origin).
Another data set has as its target D(4) dopamine receptor (Homo sapiens, UniProt P21917). As to the kind of experiment: Binding affinity to dopamine D4 receptor (unknown origin).
The target of the next data set is D(1B) dopamine receptor (Homo sapiens, UniProt P21918). The data set can be described thus: Binding affinity to dopamine D5 receptor (unknown origin).
D(1B) dopamine receptor, sequence (P21918 whole entry): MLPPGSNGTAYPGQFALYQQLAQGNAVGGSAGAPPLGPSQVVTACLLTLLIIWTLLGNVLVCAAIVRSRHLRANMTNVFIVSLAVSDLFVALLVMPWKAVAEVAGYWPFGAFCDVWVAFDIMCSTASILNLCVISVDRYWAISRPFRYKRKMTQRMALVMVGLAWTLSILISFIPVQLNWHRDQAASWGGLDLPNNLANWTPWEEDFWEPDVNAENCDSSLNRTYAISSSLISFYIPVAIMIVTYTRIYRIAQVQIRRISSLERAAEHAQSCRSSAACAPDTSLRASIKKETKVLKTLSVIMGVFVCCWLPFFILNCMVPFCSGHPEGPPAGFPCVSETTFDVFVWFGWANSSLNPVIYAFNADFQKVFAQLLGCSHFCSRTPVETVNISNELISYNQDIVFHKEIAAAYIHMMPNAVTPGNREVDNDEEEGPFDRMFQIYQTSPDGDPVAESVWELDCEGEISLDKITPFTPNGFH
In the next data set the target is Histamine H1 receptor (Homo sapiens, UniProt P35367). The data set can be described thus: Binding affinity to histamine H1 receptor (unknown origin).
In another data set the target is Histamine H2 receptor (Homo sapiens, UniProt P25021). As to the kind of experiment: Binding affinity to histamine H2 receptor (unknown origin).
In the next data set the target is Histamine H3 receptor (Homo sapiens, UniProt Q9Y5N1). The data set can be described thus: Binding affinity to histamine H3 receptor (unknown origin).
Histamine H3 receptor, sequence (Q9Y5N1 whole entry): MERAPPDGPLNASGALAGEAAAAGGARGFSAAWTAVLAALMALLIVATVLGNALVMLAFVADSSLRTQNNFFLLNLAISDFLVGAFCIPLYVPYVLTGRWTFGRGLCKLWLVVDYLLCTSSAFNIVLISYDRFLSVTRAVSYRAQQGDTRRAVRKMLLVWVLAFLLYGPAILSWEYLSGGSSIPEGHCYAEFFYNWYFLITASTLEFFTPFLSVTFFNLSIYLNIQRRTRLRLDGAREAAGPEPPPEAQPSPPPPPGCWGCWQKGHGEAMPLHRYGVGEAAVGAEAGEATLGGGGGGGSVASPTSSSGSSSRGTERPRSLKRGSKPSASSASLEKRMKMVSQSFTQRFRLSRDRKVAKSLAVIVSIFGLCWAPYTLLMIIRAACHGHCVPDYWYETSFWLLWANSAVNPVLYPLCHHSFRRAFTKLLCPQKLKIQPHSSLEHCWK
A further data set concerns the target Histamine H4 receptor (Homo sapiens, UniProt Q9H3N8). As to the kind of experiment: Binding affinity to histamine H4 receptor (unknown origin).
Data set [8] concerns the target Muscarinic acetylcholine receptor M1 (Homo sapiens, UniProt P11229). The data set can be described thus: Binding affinity to muscarinic acetylcholine receptor M1 (unknown origin).
For data set [9], the target named is Muscarinic acetylcholine receptor M2 (Homo sapiens, UniProt P08172). The data set can be described thus: Binding affinity to muscarinic acetylcholine receptor M2 (unknown origin).
Data set [10] concerns the target Muscarinic acetylcholine receptor M3 (Homo sapiens, UniProt P20309). As to the kind of experiment: Binding affinity to muscarinic acetylcholine receptor M3 (unknown origin).
The target of data set [11] is Muscarinic acetylcholine receptor M4 (Homo sapiens, UniProt P08173). The data set can be described thus: Binding affinity to muscarinic acetylcholine receptor M4 (unknown origin).
Data set [12] deals with Muscarinic acetylcholine receptor M5 (Homo sapiens, UniProt P08912). The data set can be described thus: Binding affinity to muscarinic acetylcholine receptor M5 (unknown origin).
The target of data set [13] is Sodium-dependent serotonin transporter (Homo sapiens, UniProt P31645). The data set can be described thus: Binding affinity to SERT (unknown origin).
The target in data set [14] is Sodium-dependent noradrenaline transporter (Homo sapiens, UniProt P23975). As to the kind of experiment: Binding affinity to NET (unknown origin).
The target in data set [15] is Sodium-dependent dopamine transporter (Homo sapiens, UniProt Q01959). As to the kind of experiment: Binding affinity to DAT (unknown origin).
Sodium-dependent dopamine transporter, sequence (Q01959 whole entry): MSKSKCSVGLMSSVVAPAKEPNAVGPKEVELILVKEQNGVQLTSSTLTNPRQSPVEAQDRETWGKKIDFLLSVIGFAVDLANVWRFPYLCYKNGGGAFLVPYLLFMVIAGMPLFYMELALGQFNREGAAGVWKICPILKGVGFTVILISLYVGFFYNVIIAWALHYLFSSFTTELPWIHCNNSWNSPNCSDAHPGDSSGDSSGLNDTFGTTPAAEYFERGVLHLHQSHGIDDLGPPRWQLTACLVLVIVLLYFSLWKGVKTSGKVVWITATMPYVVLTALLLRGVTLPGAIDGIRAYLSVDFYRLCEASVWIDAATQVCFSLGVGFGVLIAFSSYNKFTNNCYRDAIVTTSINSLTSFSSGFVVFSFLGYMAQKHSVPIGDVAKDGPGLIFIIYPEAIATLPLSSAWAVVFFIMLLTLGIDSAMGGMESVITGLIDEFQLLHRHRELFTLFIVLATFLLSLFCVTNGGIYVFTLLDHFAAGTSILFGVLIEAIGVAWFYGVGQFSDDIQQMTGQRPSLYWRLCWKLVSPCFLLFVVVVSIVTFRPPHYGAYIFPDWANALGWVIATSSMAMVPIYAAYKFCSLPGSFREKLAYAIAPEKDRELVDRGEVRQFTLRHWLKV
A further data set addresses Mu-type opioid receptor (Homo sapiens, UniProt P35372). As to the kind of experiment: Binding affinity to MOR (unknown origin).
Data set [16] concerns the target Delta-type opioid receptor (Homo sapiens, UniProt P41143). The data set can be described thus: Binding affinity to DOR (unknown origin).
The target of data set [17] is Kappa-type opioid receptor (Homo sapiens, UniProt P41145). As to the kind of experiment: Binding affinity to KOR (unknown origin).
Kappa-type opioid receptor, sequence (P41145 whole entry): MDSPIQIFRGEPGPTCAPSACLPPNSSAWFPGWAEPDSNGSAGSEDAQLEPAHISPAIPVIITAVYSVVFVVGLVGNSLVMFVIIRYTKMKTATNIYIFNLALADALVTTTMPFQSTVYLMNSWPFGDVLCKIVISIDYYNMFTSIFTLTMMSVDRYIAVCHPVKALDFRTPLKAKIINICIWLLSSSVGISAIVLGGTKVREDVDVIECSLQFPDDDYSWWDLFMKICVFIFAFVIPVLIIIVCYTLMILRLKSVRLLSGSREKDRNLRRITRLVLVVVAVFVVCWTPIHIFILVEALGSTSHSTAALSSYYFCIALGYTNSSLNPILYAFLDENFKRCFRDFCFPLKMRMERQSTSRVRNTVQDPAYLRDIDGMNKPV
Data set [18] concerns the target 5-hydroxytryptamine receptor 1A (Homo sapiens, UniProt P08908). The data set can be described thus: Binding affinity to 5HT1A receptor (unknown origin).
Data set [19] concerns the target 5-hydroxytryptamine receptor 1B (Homo sapiens, UniProt P28222). The data set can be described thus: Binding affinity to 5HT1B receptor (unknown origin).
The target in data set [20] is 5-hydroxytryptamine receptor 1D (Homo sapiens, UniProt P28221). The data set can be described thus: Binding affinity to 5HT1D receptor (unknown origin).
For data set [21], the target named is 5-hydroxytryptamine receptor 1E (Homo sapiens, UniProt P28566). The data set can be described thus: Binding affinity to 5HT1E receptor (unknown origin).
In data set [22] the target is 5-hydroxytryptamine receptor 2A (Homo sapiens, UniProt P28223). The data set can be described thus: Binding affinity to 5HT2A receptor (unknown origin).
5-hydroxytryptamine receptor 2A, sequence (P28223 whole entry): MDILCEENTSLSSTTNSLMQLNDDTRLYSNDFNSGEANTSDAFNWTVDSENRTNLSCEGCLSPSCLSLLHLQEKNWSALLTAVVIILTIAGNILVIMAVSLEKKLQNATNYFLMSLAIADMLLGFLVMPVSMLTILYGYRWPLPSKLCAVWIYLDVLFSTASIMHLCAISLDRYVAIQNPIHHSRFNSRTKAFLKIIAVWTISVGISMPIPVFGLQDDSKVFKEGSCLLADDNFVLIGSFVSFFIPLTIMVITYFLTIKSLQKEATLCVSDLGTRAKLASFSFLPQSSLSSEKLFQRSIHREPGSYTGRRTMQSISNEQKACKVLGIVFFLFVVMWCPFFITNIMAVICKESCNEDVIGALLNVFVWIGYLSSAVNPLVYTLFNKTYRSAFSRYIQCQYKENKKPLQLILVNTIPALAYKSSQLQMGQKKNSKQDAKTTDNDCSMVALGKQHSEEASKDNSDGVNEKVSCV
Data set [23] has as its target 5-hydroxytryptamine receptor 2B (Homo sapiens, UniProt P41595). The data set can be described thus: Binding affinity to 5HT2B receptor (unknown origin).
Data set [24] deals with 5-hydroxytryptamine receptor 2C (Homo sapiens, UniProt P28335). As to the kind of experiment: Binding affinity to 5HT2C receptor (unknown origin).
Data set [25] addresses 5-hydroxytryptamine receptor 3A (Homo sapiens, UniProt P46098). As to the kind of experiment: Binding affinity to 5HT3 receptor (unknown origin).
Data set [26] addresses 5-hydroxytryptamine receptor 5A (Homo sapiens, UniProt P47898). The data set can be described thus: Binding affinity to 5HT5A receptor (unknown origin).
For data set [27], the target named is 5-hydroxytryptamine receptor 6 (Homo sapiens, UniProt P50406). As to the kind of experiment: Binding affinity to 5HT6 receptor (unknown origin).
5-hydroxytryptamine receptor 6, sequence (P50406 whole entry): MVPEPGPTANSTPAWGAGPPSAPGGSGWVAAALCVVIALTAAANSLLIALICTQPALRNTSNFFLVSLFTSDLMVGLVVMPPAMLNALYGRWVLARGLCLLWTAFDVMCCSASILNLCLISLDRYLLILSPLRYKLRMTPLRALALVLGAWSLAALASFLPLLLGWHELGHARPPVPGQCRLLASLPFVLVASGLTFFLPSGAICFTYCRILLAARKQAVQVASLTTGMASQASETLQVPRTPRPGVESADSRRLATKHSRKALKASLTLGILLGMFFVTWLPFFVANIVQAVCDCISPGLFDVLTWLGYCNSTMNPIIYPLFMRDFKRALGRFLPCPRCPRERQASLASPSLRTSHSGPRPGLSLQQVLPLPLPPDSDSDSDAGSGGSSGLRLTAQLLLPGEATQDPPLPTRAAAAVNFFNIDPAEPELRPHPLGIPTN
In data set [28] the target is T1, 5-hydroxytryptamine receptor 7 (Homo sapiens, UniProt P34969). The data set can be described thus: Binding affinity to 5HT7 receptor (unknown origin).
T1 sequence (P34969 whole entry): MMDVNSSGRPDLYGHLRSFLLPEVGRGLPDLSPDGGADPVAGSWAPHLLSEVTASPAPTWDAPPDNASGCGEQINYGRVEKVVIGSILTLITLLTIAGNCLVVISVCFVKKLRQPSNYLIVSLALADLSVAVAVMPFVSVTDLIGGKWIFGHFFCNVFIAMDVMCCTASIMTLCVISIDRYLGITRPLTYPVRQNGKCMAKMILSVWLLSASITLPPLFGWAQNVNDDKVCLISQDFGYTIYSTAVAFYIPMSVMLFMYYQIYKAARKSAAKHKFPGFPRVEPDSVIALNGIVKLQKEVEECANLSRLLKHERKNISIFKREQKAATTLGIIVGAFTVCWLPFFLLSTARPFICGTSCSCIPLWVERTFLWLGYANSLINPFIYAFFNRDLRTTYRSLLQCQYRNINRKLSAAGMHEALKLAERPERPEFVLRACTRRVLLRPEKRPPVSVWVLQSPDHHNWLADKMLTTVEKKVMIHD
The target of data set [29] is T1, 5-hydroxytryptamine receptor 7. As to the kind of experiment: Binding affinity to 5HT7A receptor (unknown origin).
In data set [30] the target is Sigma non-opioid intracellular receptor 1 (Homo sapiens, UniProt Q99720). As to the kind of experiment: Binding affinity to sigma1 receptor (unknown origin).
In data set [31] the target is Sigma intracellular receptor 2 (Homo sapiens, UniProt Q5BJF2). The data set can be described thus: Binding affinity to sigma2 receptor (unknown origin).
Sigma intracellular receptor 2, sequence (Q5BJF2 whole entry): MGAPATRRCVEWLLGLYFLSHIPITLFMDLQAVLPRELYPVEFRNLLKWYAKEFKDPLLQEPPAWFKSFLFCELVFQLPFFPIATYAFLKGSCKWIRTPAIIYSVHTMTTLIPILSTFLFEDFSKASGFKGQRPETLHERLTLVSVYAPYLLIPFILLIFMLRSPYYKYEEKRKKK

Active and inactive are the calls of the source. The calls are words filed in the database; no cut-off is given here.

In the case of `CNCCCN1c2ccccc2CCc2ccccc21`, in the data set on Mus musculus, the outcome was Active.
In the case of `Cc1nccc2c1C(C)(C)Nc1cc(Br)ccc1-2`, in the data set with Mus musculus, the outcome was Active. Also, the Activity result in data set [1] is “Non-Toxic”. Moreover, the Ki in [2], in [3], in [4], in data set [5], in data set [6] and in data set [7] was greater than 10 µM in each case. The inhibitory constant (Ki) on D(1A) dopamine receptor, at D(2) dopamine receptor, at D(3) dopamine receptor, at D(4) dopamine receptor, on D(1B) dopamine receptor and at Histamine H1 receptor was greater than 10 µM in each case. For the same compound, the Ki (at Histamine H2 receptor; at Histamine H3 receptor; at Histamine H4 receptor; in data set [8]; in data set [9]; in [10]) was greater than 10 µM in each case. Moreover, the Ki (in [11]; in data set [12]; in [13]; in [14]; in [15]; on Mu-type opioid receptor) was greater than 10 µM each time. Besides, the Ki in [16], in [17], in data set [18], in data set [19], in data set [20] and in data set [21] was greater than 10 µM throughout. In addition, the inhibitory constant (Ki) (commonly the equilibrium dissociation constant of an inhibitor or competing ligand from its target) in data set [22] was greater than 10 µM; in data set [23], 390 nM; in data set [24], greater than 10 µM; in [25] it was greater than 10 µM; in [26], greater than 10 µM; in data set [27] it was greater than 10 µM. Moreover, the Ki in [28] is greater than 10 µM; in [29], greater than 10 µM; in data set [30], 560 nM; in [31], greater than 10 µM.
